The source of these data is ChEMBL document CHEMBL1649528 (Antimicrob Agents Chemother, 2009).

Molecules are shown by their SMILES. A value given as a limit tells only on which side of the number the result lay.

Test [1] deals with dengue virus type 1. As to the kind of experiment: Antiviral activity against Dengue virus 1 infected in african green monkey Vero cells assessed as decrease in viral RNA synthesis after 24 hrs by luciferase reporter gene assay. Type of test: functional, organism-based. The method, boiled down:
(§1)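 Stable Rluc-Neo-Rep replicon-bearing Vero cells (DENV-1 or WNV; kept in DMEM/10% FBS with 1 mg/ml G418, 37°C, 5% CO₂) treated with Cs at ≤8 μM. Read-out is replicon Renilla luciferase, and 50% effective concentration is taken from the dose response.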
Background: In a reporter assay the amount or activity of a reporter protein is the signal.

Test [2] has as its system West Nile virus. Nature of the test: Antiviral activity against West Nile virus infected in human Huh7.5 cells assessed as decrease in viral replication at 8 uM after 24 hrs by luciferase reporter gene assay. Particulars: Huh-7, 24 h. It is filed as functional. A digest of the protocol: (§2)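 Huh-7.5 shRNA lines (CyPA knockdown sh-A and control sh-Fluc; puromycin 1 μg/ml) seeded at 2 × 10⁴/well and infected 24 h later with WNV VLP at 1 FFU/cell. Cs (0, 4 or 8 μM) or 1% ethanol added at once. Luciferase read at 24 h p.i. and expressed as % of ethanol-treated sh-Fluc. Mean ± SD of three independent experiments.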

Test [3] has as its system dengue virus type 1. As to the kind of experiment: Antiviral activity against Dengue virus 1 infected in human Huh7.5 cells assessed as decrease in viral RNA synthesis at 8 uM after => 20 hrs by luciferase reporter gene assay. Particulars: Huh-7, 20 h. It is filed as functional. A digest of the protocol: (§3)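 Rluc2A-Rep replicon RNA (10 μg; WNV or DENV-1) electroporated into Huh-7.5 cells, seeded at 4 × 10⁵/well, then treated at once with 8 μM Cs or 1% ethanol. Cells washed with cold PBS and lysed at time points, and lysates frozen at −80°C. Luciferase read on 20 μl lysate. Early signal (1–10 h p.t.) reflects translation and later signal (>10 h) reflects RNA replication.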

In test [4] the test system is West Nile virus. Nature of the test: Antiviral activity against West Nile virus infected in CyPA-deficient human Huh7.5 cells assessed as decrease in viral replication at 8 uM after 24 hrs by luciferase reporter gene assay. Conditions: Huh-7, 24 h. It is filed as functional. The method, boiled down:
as §2

The test system of a further test is Yellow fever virus. As to the kind of experiment: microbe, parasite or virus in culture. It is filed as functional. Conditions: Huh-7, 20 h.
Test [5] concerns West Nile virus. Nature of the test: Antiviral activity against West Nile virus infected in african green monkey Vero cells assessed as decrease in viral RNA synthesis after 24 hrs by luciferase reporter gene assay. Type of test: functional, organism-based. The method, boiled down: as §1
Test [6] concerns West Nile virus. Nature of the test: Antiviral activity against West Nile virus infected in CyPA-deficient human Huh7.5 cells assessed as decrease in viral replication at 4 uM after 24 hrs by luciferase reporter gene assay. It is filed as functional. Particulars: Huh-7, 24 h. The method, boiled down:
as §2

For test [7], the system named is West Nile virus. Nature of the test: Antiviral activity against West Nile virus infected in human Huh7.5 cells assessed as decrease in viral RNA synthesis at 8 uM after => 20 hrs by luciferase reporter gene assay. It is filed as functional. Conditions: Huh-7, 20 h. The method, boiled down:
as §3

By IC50 is commonly meant the concentration that gives 50% inhibition. One may read the inhibition as the share of the control response that was lost under treatment. As to `C/C=C/C[C@@H](C)[C@@H](O)[C@H]1C(=O)N[C@@H](CC)C(=O)N(C)CC(=O)N(C)[C@@H](CC(C)C)C(=O)N[C@@H](C(C)C)C(=O)N(C)[C@@H](CC(C)C)C(=O)N[C@@H](C)C(=O)N[C@H](C)C(=O)N(C)[C@@H](CC(C)C)C(=O)N(C)[C@@H](CC(C)C)C(=O)N(C)[C@@H](C(C)C)C(=O)N1C` [CYCLOSPORINE], the half-maximal inhibitory concentration (IC50) in the test on dengue virus type 1 [1] was at most 0.5 µM; with West Nile virus [5], 8 µM. Also, the inhibition at 8 µM is 4% with West Nile virus [2]; at least 70% in the test with dengue virus type 1 [3]; 2% with West Nile virus [4]; at least 70% in the test with Yellow fever virus; at least 70% with West Nile virus [7]. The inhibition at 4 µM in the test on West Nile virus [6] was 10%.
